From ChEMBL document CHEMBL5357024, “MDM2 Antagonist Idasanutlin Reduces HDAC1/2 Abundance and Corepressor Partners but Not HDAC3” (ACS Med Chem Lett, 2024)
The source made the active and inactive calls. No cut-off for these calls is given here.

Tests used:
[1] = target: T1, E3 ubiquitin-protein ligase Mdm2/Histone deacetylase 3 (Homo sapiens) (UniProt Q00987+O15379); assay: PROTAC activity at MDM2/HDAC3 in human HCT-116 cells assessed as reduction in HDAC3 abundance by measuring remaining activity at 0.1 uM measured after 24 hrs by Western blot analysis (reference value: 100%); type: cell-based
T1 sequence (O15379 whole entry, looked up): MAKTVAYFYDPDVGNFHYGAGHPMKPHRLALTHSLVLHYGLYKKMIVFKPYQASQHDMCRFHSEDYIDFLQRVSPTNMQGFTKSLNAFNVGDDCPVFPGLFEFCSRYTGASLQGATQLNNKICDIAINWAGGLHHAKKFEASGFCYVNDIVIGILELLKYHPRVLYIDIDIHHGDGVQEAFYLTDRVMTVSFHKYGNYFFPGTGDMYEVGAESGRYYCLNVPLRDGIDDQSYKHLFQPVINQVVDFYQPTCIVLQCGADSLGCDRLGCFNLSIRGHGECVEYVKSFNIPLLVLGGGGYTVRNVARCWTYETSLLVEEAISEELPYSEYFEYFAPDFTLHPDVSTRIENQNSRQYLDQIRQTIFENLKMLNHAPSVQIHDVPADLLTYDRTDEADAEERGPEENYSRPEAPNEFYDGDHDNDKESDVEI
T1 sequence (Q00987 whole entry, looked up): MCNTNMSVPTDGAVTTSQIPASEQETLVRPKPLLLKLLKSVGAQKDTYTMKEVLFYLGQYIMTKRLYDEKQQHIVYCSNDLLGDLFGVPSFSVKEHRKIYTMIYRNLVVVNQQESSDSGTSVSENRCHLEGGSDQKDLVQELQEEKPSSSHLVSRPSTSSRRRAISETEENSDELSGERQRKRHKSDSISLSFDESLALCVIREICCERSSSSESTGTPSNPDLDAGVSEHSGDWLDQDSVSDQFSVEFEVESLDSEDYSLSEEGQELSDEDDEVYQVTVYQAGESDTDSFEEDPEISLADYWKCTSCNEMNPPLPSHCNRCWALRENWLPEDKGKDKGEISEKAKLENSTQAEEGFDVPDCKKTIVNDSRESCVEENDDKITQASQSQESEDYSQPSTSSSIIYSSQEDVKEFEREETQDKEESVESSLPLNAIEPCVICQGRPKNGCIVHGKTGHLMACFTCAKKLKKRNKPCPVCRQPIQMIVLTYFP
How it was run: (§1)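 HCT116 cells in DMEM with 10% FBS and glutamine/penicillin/streptomycin at 37 °C, 5% CO2. Seeded 4 × 10^5 cells/well, after 24 h treated 24 h with DMSO or compound in fresh medium. Lysed in Tris-HCl/NaCl/NP-40/Triton X-100 buffer with protease inhibitor, Bradford-quantified, 30 μg protein per lane. Quantitative Western blot with specific HDAC1/2/3 antibodies, IRDye secondaries, infrared imaging, versus DMSO. n = 2 replicates.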

HCT-116 [2] = assay: Effect on histone H3 lysine K56 acetylation in human HCT-116 cells assessed as increase in H3K56ac level at 0.1 to 10 uM by Western blot analysis; type: functional, cell-based; settings: dose 0.1-10 µM
How it was run: (§2)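 HCT116 cells (DMEM, 10% FBS, glutamine/pen/strep, 37 °C, 5% CO2) seeded 24 h, then treated with DMSO or compound in fresh medium. Pellets after lysis were acid-extracted with 0.4 N H2SO4 at 4 °C overnight. Acid histone extract run on 4–12% bis-Tris gels, transferred to nitrocellulose and probed for H3K56ac. IRDye secondaries with infrared imaging.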

[3] = target: T1, E3 ubiquitin-protein ligase Mdm2/Histone deacetylase 3 (Homo sapiens); assay: PROTAC activity at MDM2/HDAC3 in human HCT-116 cells assessed as reduction in HDAC3 abundance by measuring remaining activity at 10 uM measured after 24 hrs by Western blot analysis (reference value: 100%); type: cell-based; how it was run: as §1
[4] = target: T2, E3 ubiquitin-protein ligase Mdm2/Histone deacetylase 2 (Homo sapiens) (UniProt Q00987+Q92769); assay: PROTAC activity at MDM2/HDAC2 in human HCT-116 cells assessed as decrease in HDAC2 abundance by measuring remaining activity at 0.1 uM measured after 24 hrs by Western blot analysis (reference value: 100%); type: cell-based
T2 sequence (Q00987 whole entry, looked up): as above
T2 sequence (Q92769 whole entry, looked up): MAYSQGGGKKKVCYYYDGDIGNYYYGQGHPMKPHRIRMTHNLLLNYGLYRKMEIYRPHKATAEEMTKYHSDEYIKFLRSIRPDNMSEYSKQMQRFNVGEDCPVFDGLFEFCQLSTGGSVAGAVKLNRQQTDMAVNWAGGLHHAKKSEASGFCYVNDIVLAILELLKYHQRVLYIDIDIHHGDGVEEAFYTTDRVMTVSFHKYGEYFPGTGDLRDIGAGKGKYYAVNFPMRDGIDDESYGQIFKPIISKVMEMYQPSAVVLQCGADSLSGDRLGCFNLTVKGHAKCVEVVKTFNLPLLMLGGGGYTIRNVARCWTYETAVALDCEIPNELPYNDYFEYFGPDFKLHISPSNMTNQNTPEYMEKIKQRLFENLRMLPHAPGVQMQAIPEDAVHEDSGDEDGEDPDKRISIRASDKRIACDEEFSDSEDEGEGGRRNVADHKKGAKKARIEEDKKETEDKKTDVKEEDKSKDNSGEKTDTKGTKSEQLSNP
How it was run: (§3)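 HCT116 cells seeded in six-well plates for 24 h, then exposed 24 h to compound (0.01–10 μM) or DMSO in fresh medium. Lysis in Tris-HCl/NaCl/NP-40/Triton X-100 with protease inhibitor. Bradford-normalised 30 μg protein per lane. Quantitative Western blot used specific HDAC1, HDAC2, HDAC3, LSD1 or Sin3a antibodies with IRDye secondaries. Abundance compared with DMSO, n = 2 replicates.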

[5] = target: T3, E3 ubiquitin-protein ligase Mdm2/Histone deacetylase 1 (Homo sapiens) (UniProt Q00987+Q13547); assay: PROTAC activity at MDM2/HDAC1 in human HCT-116 cells assessed as decrease in HDAC1 abundance by measuring remaining activity at 0.1 uM measured after 24 hrs by Western blot analysis (reference value: 100%); type: cell-based; how it was run: as §3
T3 sequence (Q00987 whole entry, looked up): as the sequence (Q00987 whole entry, looked up) above
T3 sequence (Q13547 whole entry, looked up): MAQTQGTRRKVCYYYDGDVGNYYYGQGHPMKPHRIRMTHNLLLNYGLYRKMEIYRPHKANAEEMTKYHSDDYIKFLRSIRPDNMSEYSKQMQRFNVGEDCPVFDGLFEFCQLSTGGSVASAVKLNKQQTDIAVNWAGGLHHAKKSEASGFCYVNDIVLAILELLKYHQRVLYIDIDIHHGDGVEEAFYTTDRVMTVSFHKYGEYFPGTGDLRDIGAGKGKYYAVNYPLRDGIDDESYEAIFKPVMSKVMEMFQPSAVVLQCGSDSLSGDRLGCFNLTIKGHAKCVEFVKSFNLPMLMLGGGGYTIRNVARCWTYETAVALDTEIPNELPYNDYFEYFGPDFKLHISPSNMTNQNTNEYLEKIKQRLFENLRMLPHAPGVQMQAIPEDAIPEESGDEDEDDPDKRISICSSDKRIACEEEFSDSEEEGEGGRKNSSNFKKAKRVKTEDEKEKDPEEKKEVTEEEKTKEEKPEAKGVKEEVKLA

[6] = target: T1, E3 ubiquitin-protein ligase Mdm2/Histone deacetylase 3 (Homo sapiens); assay: PROTAC activity at MDM2/HDAC3 in human HCT-116 cells assessed as reduction in HDAC3 abundance by measuring remaining activity at 1 uM measured after 24 hrs by Western blot analysis (reference value: 100%); type: cell-based; how it was run: as §1
[7] = target: T2, E3 ubiquitin-protein ligase Mdm2/Histone deacetylase 2 (Homo sapiens); assay: PROTAC activity at MDM2/HDAC2 in human HCT-116 cells assessed as decrease in HDAC2 abundance by measuring remaining activity at 10 uM measured after 24 hrs by Western blot analysis (reference value: 100%); type: cell-based; how it was run: as §3
[8] = target: T3, E3 ubiquitin-protein ligase Mdm2/Histone deacetylase 1 (Homo sapiens); assay: PROTAC activity at MDM2/HDAC1 in human HCT-116 cells assessed as decrease in HDAC1 abundance by measuring remaining activity at 1 uM measured after 24 hrs by Western blot analysis (reference value: 100%); type: cell-based; how it was run: as §3
[9] = target: T2, E3 ubiquitin-protein ligase Mdm2/Histone deacetylase 2 (Homo sapiens); assay: PROTAC activity at MDM2/HDAC2 in human HCT-116 cells assessed as decrease in HDAC2 abundance by measuring remaining activity at 1 uM measured after 24 hrs by Western blot analysis (reference value: 100%); type: cell-based; how it was run: as §3
[10] = target: T3, E3 ubiquitin-protein ligase Mdm2/Histone deacetylase 1 (Homo sapiens); assay: PROTAC activity at MDM2/HDAC1 in human HCT-116 cells assessed as decrease in HDAC1 abundance by measuring remaining activity at 10 uM measured after 24 hrs by Western blot analysis (reference value: 100%); type: cell-based; how it was run: as §3
[11] = target: Histone deacetylase 3 (Homo sapiens) (UniProt O15379); assay: Induction of HDAC3 degradation in human HCT-116 cells assessed as reduction in HDAC3 abundance by measuring remaining activity at 1 uM measured after 24 hrs by Western blot analysis; type: cell-based; how it was run: as §3
Chain of Histone deacetylase 3 (Homo sapiens) (O15379 whole entry): as the sequence (O15379 whole entry, looked up) above

[12] = target: Histone deacetylase 3 (Homo sapiens) (UniProt O15379); assay: Induction of HDAC3 degradation in human HCT-116 cells assessed as reduction in HDAC3 abundance by measuring remaining activity at 10 uM measured after 24 hrs by Western blot analysis; type: cell-based; how it was run: as §3
[13] = target: T4, Paired amphipathic helix protein Sin3a (Homo sapiens) (UniProt Q96ST3); assay: Induction of SIN3A degradation in human HCT-116 cells assessed as reduction in SIN3A abundance by measuring remaining activity at 10 uM measured after 24 hrs by Western blot analysis (reference value: 100%); type: cell-based; how it was run: as §3
T4 sequence (whole entry): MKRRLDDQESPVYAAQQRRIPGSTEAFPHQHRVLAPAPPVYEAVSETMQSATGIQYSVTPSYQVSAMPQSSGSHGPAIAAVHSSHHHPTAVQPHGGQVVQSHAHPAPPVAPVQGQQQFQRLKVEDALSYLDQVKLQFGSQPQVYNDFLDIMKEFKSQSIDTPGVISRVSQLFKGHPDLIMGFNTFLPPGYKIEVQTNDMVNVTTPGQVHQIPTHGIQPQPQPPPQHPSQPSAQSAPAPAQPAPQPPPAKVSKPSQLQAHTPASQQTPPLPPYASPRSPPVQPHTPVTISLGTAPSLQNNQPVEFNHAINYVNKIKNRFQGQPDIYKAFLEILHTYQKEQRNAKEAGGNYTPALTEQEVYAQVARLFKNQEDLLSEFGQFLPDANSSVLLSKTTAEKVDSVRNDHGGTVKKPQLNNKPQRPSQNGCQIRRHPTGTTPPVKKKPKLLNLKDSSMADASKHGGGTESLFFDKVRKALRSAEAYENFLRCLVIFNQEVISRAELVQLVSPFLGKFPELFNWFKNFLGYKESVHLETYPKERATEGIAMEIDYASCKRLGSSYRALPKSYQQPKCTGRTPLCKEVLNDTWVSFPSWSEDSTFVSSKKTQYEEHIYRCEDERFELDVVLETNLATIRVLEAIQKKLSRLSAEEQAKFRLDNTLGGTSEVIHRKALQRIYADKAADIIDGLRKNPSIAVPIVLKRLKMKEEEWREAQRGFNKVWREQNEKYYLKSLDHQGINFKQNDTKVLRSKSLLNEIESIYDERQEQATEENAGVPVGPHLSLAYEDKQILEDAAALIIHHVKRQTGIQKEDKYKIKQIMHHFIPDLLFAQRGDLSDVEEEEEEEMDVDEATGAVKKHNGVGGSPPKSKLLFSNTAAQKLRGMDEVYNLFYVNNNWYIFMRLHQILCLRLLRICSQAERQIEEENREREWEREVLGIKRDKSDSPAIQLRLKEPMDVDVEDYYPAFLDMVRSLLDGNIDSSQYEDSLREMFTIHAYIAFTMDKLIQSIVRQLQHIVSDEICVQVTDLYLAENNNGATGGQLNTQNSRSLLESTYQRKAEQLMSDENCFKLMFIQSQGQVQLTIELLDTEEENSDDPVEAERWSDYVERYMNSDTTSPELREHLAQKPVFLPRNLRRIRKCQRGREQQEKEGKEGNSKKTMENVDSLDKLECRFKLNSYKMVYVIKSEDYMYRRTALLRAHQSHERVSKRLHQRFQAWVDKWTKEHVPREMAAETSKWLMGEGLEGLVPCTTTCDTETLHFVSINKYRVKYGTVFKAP

[14] = Inhibition of LSD1-CoREST-HDAC (unknown origin) by AMC-fluorescence assay; design: species or system Homo sapiens
[15] = target: Lysine-specific histone demethylase 1A (Homo sapiens) (UniProt O60341); assay: Induction of LSD1 degradation in human HCT-116 cells assessed as reduction in LSD1 abundance by measuring remaining activity at 10 uM measured after 24 hrs by Western blot analysis (reference value: 100%); type: cell-based; how it was run: as §3
HCT-116 [16] = assay: Effect on histone H3 lysine K56 acetylation in human HCT-116 cells assessed as increase in H3K56ac level at 10 uM by Western blot analysis; type: functional, cell-based; how it was run: as §2
[17] = target: von Hippel-Lindau disease tumor suppressor/Histone deacetylase 1 (Homo sapiens) (UniProt Q13547+P40337); assay: PROTAC activity at VHL/HDAC1 in human HCT-116 cells assessed as decrease in HDAC1 abundance by measuring remaining activity at 10 uM measured after 24 hrs by Western blot analysis (reference value: 100%); type: cell-based; how it was run: as §1
Chain of von Hippel-Lindau disease tumor suppressor/Histone deacetylase 1 (Homo sapiens) (P40337 whole entry, looked up): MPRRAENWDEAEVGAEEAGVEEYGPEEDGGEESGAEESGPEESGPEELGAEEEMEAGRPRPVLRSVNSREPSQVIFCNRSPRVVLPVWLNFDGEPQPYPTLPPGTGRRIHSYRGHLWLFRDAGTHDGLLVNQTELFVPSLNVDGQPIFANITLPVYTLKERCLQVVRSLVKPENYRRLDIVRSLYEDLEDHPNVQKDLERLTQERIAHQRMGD
Chain of von Hippel-Lindau disease tumor suppressor/Histone deacetylase 1 (Homo sapiens) (Q13547 whole entry, looked up): as the sequence (Q13547 whole entry, looked up) above

[18] = target: von Hippel-Lindau disease tumor suppressor/Histone deacetylase 3 (Homo sapiens) (UniProt O15379+P40337); assay: PROTAC activity at VHL/HDAC3 in human HCT-116 cells assessed as reduction in HDAC3 abundance by measuring remaining activity at 10 uM measured after 24 hrs by Western blot analysis (reference value: 100%); type: cell-based; how it was run: as §1
Chain of von Hippel-Lindau disease tumor suppressor/Histone deacetylase 3 (Homo sapiens) (O15379 whole entry, looked up): as the sequence (O15379 whole entry, looked up) above
Chain of von Hippel-Lindau disease tumor suppressor/Histone deacetylase 3 (Homo sapiens) (P40337 whole entry, looked up): as the sequence (P40337 whole entry, looked up) above

[19] = target: von Hippel-Lindau disease tumor suppressor/Histone deacetylase 2 (Homo sapiens) (UniProt Q92769+P40337); assay: PROTAC activity at VHL/HDAC2 in human HCT-116 cells assessed as decrease in HDAC2 abundance by measuring remaining activity at 10 uM measured after 24 hrs by Western blot analysis (reference value: 100%); type: cell-based; how it was run: as §1
Chain of von Hippel-Lindau disease tumor suppressor/Histone deacetylase 2 (Homo sapiens) (P40337 whole entry, looked up): as above
Chain of von Hippel-Lindau disease tumor suppressor/Histone deacetylase 2 (Homo sapiens) (Q92769 whole entry, looked up): as the sequence (Q92769 whole entry, looked up) above

Row | Activity [1] [%] | Activity [3] [%] | Activity [4] [%] | Activity [5] [%] | Activity [6] [%] | Activity [7] [%] | Activity [8] [%] | Activity [9] [%] | Activity [10] [%] | Activity [11] [%] | Activity [12] [%] | Activity [13] [%] | IC50 [14] [nM] | Activity [15] [%] | Activity [17] [%] | Activity [18] [%] | Activity [19] [%] | SMILES | Activity (HCT-116 [2]) | Activity (HCT-116 [16])
1 | 112 | 122 | 102 | 91 | 128 | 84 | 85 | 94 | 65 | – | – | – | – | – | – | – | – | COc1cc(C(=O)NCCOCCOCCOCCC(=O)Nc2ccc(C(=O)Nc3ccccc3N)cc2)ccc1NC(=O)[C@@H]1N[C@@H](CC(C)(C)C)[C@](C#N)(c2ccc(Cl)cc2F)[C@H]1c1cccc(Cl)c1F | inactive | –
2 | 114 | 109 | 100 | 93 | 114 | 100 | 88 | 101 | 101 | – | – | – | – | – | – | – | – | COc1cc(C(=O)NCCCCCCCC(=O)Nc2ccc(C(=O)Nc3ccccc3N)cc2)ccc1NC(=O)[C@@H]1N[C@@H](CC(C)(C)C)[C@](C#N)(c2ccc(Cl)cc2F)[C@H]1c1cccc(Cl)c1F | – | –
3 | – | – | – | – | – | – | – | – | – | 110 | 101 | – | – | – | – | – | – | COc1cc(C(=O)O)ccc1NC(=O)[C@@H]1N[C@@H](CC(C)(C)C)[C@](C#N)(c2ccc(Cl)cc2F)[C@H]1c1cccc(Cl)c1F | – | –
4 | – | – | – | – | – | – | – | – | – | 122 | 138 | 81 | ~500 | 109 | – | – | – | CC(=O)Nc1ccc(C(=O)Nc2ccccc2N)cc1 [TACEDINALINE] | – | Active
5 | 101 | 118 | 100 | 98 | 102 | 103 | 103 | 101 | 109 | – | – | – | – | – | – | – | – | COc1cc(C(=O)NCCCCCCCCCCCC(=O)Nc2ccc(C(=O)Nc3ccccc3N)cc2)ccc1NC(=O)[C@@H]1N[C@@H](CC(C)(C)C)[C@](C#N)(c2ccc(Cl)cc2F)[C@H]1c1cccc(Cl)c1F | – | –
6 | – | – | – | – | – | – | – | – | – | – | – | 85 | – | 97 | 37 | 88 | 58 | Cc1ncsc1-c1ccc(CNC(=O)[C@@H]2C[C@@H](O)CN2C(=O)[C@@H](NC(=O)CCCCCCCCCCC(=O)Nc2ccc(C(=O)Nc3ccccc3N)cc2)C(C)(C)C)cc1 | – | Active
